Results pooled from the literature.
Compare with care: the assays were run in different laboratories.
Target: Ephrin type-B receptor 3 (EPHB3, Homo sapiens, UniProt P54753)
One construct used (P54753 34-998): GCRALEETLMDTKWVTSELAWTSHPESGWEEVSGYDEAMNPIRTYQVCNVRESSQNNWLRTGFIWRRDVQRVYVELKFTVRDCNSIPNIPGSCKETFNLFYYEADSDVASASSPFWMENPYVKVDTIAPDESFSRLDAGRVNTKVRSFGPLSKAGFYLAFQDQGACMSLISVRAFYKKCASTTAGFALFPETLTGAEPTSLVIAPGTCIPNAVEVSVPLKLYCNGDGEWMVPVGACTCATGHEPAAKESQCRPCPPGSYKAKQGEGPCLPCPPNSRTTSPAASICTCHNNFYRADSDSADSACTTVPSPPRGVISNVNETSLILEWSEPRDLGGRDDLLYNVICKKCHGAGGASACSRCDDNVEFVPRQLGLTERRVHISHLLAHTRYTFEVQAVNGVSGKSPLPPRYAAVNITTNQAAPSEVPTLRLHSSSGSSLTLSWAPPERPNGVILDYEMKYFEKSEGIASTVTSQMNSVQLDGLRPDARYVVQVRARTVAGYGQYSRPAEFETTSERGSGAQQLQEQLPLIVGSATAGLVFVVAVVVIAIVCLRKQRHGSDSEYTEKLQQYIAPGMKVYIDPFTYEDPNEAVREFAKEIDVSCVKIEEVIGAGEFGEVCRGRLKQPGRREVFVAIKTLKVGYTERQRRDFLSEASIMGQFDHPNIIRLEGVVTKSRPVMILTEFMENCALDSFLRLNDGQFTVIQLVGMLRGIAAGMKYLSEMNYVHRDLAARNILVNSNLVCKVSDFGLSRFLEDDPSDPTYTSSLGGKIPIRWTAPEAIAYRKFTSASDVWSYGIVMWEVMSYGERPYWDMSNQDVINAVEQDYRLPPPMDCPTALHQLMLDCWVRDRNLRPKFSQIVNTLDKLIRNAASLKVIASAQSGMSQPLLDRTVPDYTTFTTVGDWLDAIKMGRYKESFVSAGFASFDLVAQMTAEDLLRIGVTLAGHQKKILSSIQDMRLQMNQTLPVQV

SMILES | effect on | method | tested at | remaining binding
O=C(NCC1CCOCC1)c1n[nH]cc1NC(=O)c1c(F)cccc1F | binding | competition with immobilised ligand | 1 µM | 100%
O=C(O)c1cc(-c2ccc(C3CCNCC3)cc2)c2ccc(-c3ccc(C(F)(F)F)cc3)cc2c1 | cell-free assay | competition with immobilised ligand | 1 µM | 100%
c1cncc(-c2cccc(Nc3nccc(NC4CCCCC4)n3)c2)c1 | binding | competition with immobilised ligand | 10 µM | 89%
c1cnn2ncc(-c3ccnc(N4CCC45COC5)n3)c2c1 | binding |  | 1 µM | 87%
O=C(c1ccc(Nc2ncc(Cl)c(-c3ccc(Cl)s3)n2)cc1)N1CCC(N2CCCC2)CC1 | binding | competition with immobilised ligand | 1 µM | 88%
N[C@H]1CCN(c2nccc(-c3cnn4ncccc34)n2)C1 | binding |  | 1 µM | 97%
COc1ccc2c(c1)O[C@@H](c1ccc(OC)c(OC)c1)C[C@H]2NC(=O)C1(c2ccc3c(c2)OC(F)(F)O3)CC1 | cell-free assay | competition with immobilised ligand | 1 µM | 90%
CN(C)c1nccc(-c2cnn3ncccc23)n1 | binding |  | 1 µM | 88%
CNC(=O)Nc1ccc2c(c1)CC[C@@]21OC(=O)N(CC(=O)N(Cc2ccc(F)cc2)[C@@H](C)C(F)(F)F)C1=O | cell-free assay | competition with immobilised ligand | 1 µM | 80%
O=C(NCCCN1CCOCC1)c1ccc(Nc2nccc(-c3cc4ccccc4s3)n2)cc1 | binding | competition with immobilised ligand | 1 µM | 93%
O=C1NC(c2ccccn2)Sc2ccccc21 (centres unmarked) | cell-free assay | competition with immobilised ligand | 1 µM | 80%
F[C@@H]1CCN(c2nccc(-c3cnn4ncccc34)n2)C1 | binding |  | 1 µM | 77%
Cc1cc(-n2nc(Cc3cc(F)cc(C(F)(F)F)c3)nc2C)ccc1C(N)=O | cell-free assay | competition with immobilised ligand | 1 µM | 100%
C[C@@H](c1ccc(-n2cnc3c(N)ncnc32)cc1)N1CCc2nn(C)c(Cc3ccccc3)c2C1=O | binding | competition with immobilised ligand | 0.1 µM | 90%
C=CC(=O)N1CCC(C(=O)NCC(=O)N2CCN(c3nc(-c4cnc(N)nc4C(F)F)nc(N4CCOCC4)n3)CC2)CC1 | binding | competition with immobilised ligand | 1 µM | 98%
C[C@@H]1CCN(c2nccc(-c3cnn4ncccc34)n2)C1 | binding |  | 1 µM | 100%
COc1cnc(Nc2cccc(S(N)(=O)=O)c2)nc1N1CCN(c2ccccc2)CC1 | binding | competition with immobilised ligand | 1 µM | 100%
CCS(=O)(=O)c1cc2cc(C[C@@](O)(CC(C)(C)c3ccc(F)cc3C(N)=O)C(F)(F)F)[nH]c2cn1 | cell-free assay | competition with immobilised ligand | 1 µM | 92%
CC1CCCN1c1nccc(-c2cnn3ncccc23)n1 (centres unmarked) | binding |  | 1 µM | 89%
O=C(NCCCN1CCOCC1)c1ccc(Nc2ncc(Cl)c(-c3ccc(Cl)s3)n2)cc1 | binding | competition with immobilised ligand | 1 µM | 95%
